Values after ≈ are worked out from the molar mass of the structure shown.
Key:
[1] = system: Mycobacterium tuberculosis; experiment: Antimycobacterial activity against isoniazid/rifampicin-resistant Mycobacterium tuberculosis MTB11168 after 7 days by microplate Alamar blue assay; type: functional; settings: MTB11168, 168 h
Procedure, shortened: (§1)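 MABA against replicating M. tuberculosis. Cells grown to late log phase (70–100 Klett units) in 7H9 broth with 0.2% glycerol, 0.05% Tween 80 and 10% ADC. They were washed in PBS, filtered (8 µm) and frozen. Twofold compound dilutions received 2×10^5 CFU per well at 37 °C. Tween 80 and Alamar blue were added on day 7, then 16–24 h more. Fluorescence read at 530/590 nm. MIC = lowest concentration giving ≥90% fluorescence reduction versus bacterium-only controls.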

[2] = system: Mycobacterium tuberculosis; experiment: Antimycobacterial activity against isoniazid/rifampicin-resistant Mycobacterium tuberculosis MTB9160 after 7 days by microplate Alamar blue assay; type: functional; settings: MTB9160, 168 h; procedure, shortened: as §1

Row | Structure (SMILES) | MIC90 [1] | MIC90 [2]
1 | CO[C@H]1/C=C/O[C@@]2(C)Oc3c(C)c(O)c4c(O)c(c(/C=N/N5CCN(C)CC5)c(O)c4c3C2=O)NC(=O)/C(C)=C\C=C\[C@H](C)[C@H](O)[C@@H](C)[C@@H](O)[C@@H](C)[C@H](OC(C)=O)[C@@H]1C [RIFAMPIN] | > 57 µM | > 57 µM
2 | Cc1ccc2nc(C)c(C(=O)NCCNc3ccc(C(C)(C)C)cc3)n2c1 | 1.37 µM (≈ 0.499 µg/mL) | 0.57 µM (≈ 0.208 µg/mL)
3 | COc1ccc(NCCNC(=O)c2c(C)nc3ccc(C)cn23)cc1 | 1.47 µM (≈ 0.497 µg/mL) | 2.64 µM (≈ 0.893 µg/mL)
4 | NNC(=O)c1ccncc1 [ISONIAZID] | > 291 µM | > 291 µM
5 | Cc1ccc2nc(C)c(C(=O)NCCOc3ccc(Br)cc3)n2c1 | < 0.041 µM | 0.2 µM (≈ 0.0777 µg/mL)

Reference: ChEMBL document CHEMBL4118065, “Design, synthesis and antimycobacterial activity of novel imidazo[1,2-a]pyridine-3-carboxamide derivatives” (Eur J Med Chem, 2017)
